Assay results as given in publication PMC6815762 (Drug Design, Development and Therapy, 2019).
Peptide text beside a SMILES is read from it.

Key:
[1] = system: hCMEC/D3 cells; assay: Tube formation assay on Matrigel; format: cell-based, human; conditions: VEGF 10 ng/mL, positive control, 12 hr
[2] = system: hCMEC/D3 cells; assay: Cell proliferation assay; format: cell-based, human; conditions: 48 hr incubation, MTT, 570 nm, p > 0.05
[3] = target: integrin αvβ3 (Homo sapiens, UniProt P05106+P06756); assay: Determination of the dissociation constant by ELISA; format: binding
Chain of integrin αvβ3 (Homo sapiens, UniProt P05106+P06756) (P06756 31-1048): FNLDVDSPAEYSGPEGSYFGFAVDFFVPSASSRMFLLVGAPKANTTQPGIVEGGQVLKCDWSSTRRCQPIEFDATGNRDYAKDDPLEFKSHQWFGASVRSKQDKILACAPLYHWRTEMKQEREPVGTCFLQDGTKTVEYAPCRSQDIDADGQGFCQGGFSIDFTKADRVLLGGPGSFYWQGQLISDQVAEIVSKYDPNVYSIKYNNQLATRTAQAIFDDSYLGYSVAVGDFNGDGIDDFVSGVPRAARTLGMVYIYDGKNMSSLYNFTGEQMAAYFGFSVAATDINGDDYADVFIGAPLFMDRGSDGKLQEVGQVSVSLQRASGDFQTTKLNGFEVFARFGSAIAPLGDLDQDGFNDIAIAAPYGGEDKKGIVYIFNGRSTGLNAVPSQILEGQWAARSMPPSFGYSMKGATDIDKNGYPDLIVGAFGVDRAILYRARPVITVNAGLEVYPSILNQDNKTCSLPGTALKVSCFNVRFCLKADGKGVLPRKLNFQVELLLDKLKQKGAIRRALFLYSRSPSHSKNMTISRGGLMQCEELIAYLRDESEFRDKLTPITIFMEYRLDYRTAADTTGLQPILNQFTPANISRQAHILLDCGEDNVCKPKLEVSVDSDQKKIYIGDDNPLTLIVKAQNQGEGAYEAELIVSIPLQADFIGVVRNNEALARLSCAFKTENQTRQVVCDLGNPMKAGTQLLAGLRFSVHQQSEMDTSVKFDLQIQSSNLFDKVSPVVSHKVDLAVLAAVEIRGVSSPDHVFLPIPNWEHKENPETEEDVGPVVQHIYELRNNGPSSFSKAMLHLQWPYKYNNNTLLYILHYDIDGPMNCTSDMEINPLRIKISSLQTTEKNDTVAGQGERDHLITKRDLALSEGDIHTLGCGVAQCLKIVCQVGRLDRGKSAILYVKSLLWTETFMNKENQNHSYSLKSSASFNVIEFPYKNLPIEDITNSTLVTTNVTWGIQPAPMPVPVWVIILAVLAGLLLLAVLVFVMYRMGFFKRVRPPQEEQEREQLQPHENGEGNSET
Chain of integrin αvβ3 (Homo sapiens, UniProt P05106+P06756) (P05106 27-788): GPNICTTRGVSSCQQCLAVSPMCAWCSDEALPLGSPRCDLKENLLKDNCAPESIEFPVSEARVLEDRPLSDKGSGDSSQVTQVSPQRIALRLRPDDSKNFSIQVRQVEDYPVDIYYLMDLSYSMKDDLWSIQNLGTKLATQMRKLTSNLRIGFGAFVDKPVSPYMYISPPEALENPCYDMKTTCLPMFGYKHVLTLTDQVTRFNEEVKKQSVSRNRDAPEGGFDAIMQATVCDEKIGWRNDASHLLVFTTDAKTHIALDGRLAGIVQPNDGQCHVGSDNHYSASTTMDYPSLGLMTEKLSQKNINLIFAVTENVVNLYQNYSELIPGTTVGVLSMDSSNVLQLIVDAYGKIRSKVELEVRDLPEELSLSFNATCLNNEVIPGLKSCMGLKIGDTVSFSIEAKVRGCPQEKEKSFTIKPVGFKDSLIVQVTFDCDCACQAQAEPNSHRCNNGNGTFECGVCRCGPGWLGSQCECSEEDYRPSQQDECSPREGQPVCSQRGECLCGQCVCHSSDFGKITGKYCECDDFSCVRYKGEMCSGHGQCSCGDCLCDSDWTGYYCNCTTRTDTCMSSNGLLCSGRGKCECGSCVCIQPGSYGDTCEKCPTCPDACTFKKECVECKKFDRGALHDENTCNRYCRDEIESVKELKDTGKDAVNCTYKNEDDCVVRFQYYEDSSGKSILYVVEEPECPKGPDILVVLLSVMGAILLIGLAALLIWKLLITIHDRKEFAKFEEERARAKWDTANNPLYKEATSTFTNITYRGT
How it was run: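 Solution-phase ELISA after Friguet. Integrin αvβ3 (serial, 0.5–32 nM) was equilibrated with test peptide (0.5 nM) for 4 hrs at 37°C. The mixture was moved to wells precoated with anti-integrin αvβ3 antibody (1:50) for 1 hr at room temperature, washed, and bound complexes detected by ELISA. Absorbance was taken without receptor (A0) and at each receptor concentration (A). Run in triplicate; Kd from one-site specific binding nonlinear regression.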

[4] = target: integrin αvβ3 (UniProt P06756); assay: ELISA
Chain of integrin αvβ3 (UniProt P06756) (P06756 31-1048, chain 1 of 2): as the sequence (P06756 31-1048) above
Chain of integrin αvβ3 (UniProt P06756) (P05106 27-788, chain 2 of 2, further chain): as the sequence (P05106 27-788) above

In the case of VEGF, the “tube formation, result in words” value [1] is reported as “the tube-like structures were developed from clear elongated cell bodies, which connected to form a polygon network”.

`N=C(N)NCCC[C@H](NC(=O)[C@@H]1CCCN1C(=O)[C@H](Cc1c[nH]c2ccccc12)NC(=O)[C@H](CCCNC(=N)N)NC(=O)[C@H](Cc1ccccc1)NC(=O)[C@H](CC(=O)O)NC(=O)CNC(=O)[C@@H](N)CCCNC(=N)N)C(=O)O` [GCPF] (H-RGDFRWPR-OH) was tested, and the proliferation inhibition rate ([2]; 1 μg/mL) was 0.15%, the proliferation inhibition rate ([2]; 10 μg/mL) was 13.49% and the proliferation inhibition rate ([2]; 100 μg/mL) was 3.90%. The proliferation inhibition rate ([2]; 1000 μg/mL) was 1.98% and the Kd [3] was 2.41 ± 0.455 nM.

For RGDFRWPR [GCPF peptide], the Kd [4] was 2.41 nM.
